Here are results for one compound from article PMC6130785 (ACS Omega, 2018).

The target of test [1] is T1, PIKFYVE (Homo sapiens, UniProt Q9Y2I7). Put plainly: Lipid kinase competition assay. The format is binding. The settings on record: Table 2 / Figure 3 compound series, standard dose-response curve. In short, it runs like this: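 Competition binding: biotinylated kinase-specific control ligand on streptavidin magnetic beads formed affinity resin. DNA-tagged PIKFYVE, liganded beads and test compound were combined. Bound kinase was eluted and quantified by qPCR of its DNA tag. Kinase amount was plotted against test compound concentration, and Kd was fitted to a standard dose–response curve using the Hill equation.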
T1 sequence (Q9Y2I7 whole entry): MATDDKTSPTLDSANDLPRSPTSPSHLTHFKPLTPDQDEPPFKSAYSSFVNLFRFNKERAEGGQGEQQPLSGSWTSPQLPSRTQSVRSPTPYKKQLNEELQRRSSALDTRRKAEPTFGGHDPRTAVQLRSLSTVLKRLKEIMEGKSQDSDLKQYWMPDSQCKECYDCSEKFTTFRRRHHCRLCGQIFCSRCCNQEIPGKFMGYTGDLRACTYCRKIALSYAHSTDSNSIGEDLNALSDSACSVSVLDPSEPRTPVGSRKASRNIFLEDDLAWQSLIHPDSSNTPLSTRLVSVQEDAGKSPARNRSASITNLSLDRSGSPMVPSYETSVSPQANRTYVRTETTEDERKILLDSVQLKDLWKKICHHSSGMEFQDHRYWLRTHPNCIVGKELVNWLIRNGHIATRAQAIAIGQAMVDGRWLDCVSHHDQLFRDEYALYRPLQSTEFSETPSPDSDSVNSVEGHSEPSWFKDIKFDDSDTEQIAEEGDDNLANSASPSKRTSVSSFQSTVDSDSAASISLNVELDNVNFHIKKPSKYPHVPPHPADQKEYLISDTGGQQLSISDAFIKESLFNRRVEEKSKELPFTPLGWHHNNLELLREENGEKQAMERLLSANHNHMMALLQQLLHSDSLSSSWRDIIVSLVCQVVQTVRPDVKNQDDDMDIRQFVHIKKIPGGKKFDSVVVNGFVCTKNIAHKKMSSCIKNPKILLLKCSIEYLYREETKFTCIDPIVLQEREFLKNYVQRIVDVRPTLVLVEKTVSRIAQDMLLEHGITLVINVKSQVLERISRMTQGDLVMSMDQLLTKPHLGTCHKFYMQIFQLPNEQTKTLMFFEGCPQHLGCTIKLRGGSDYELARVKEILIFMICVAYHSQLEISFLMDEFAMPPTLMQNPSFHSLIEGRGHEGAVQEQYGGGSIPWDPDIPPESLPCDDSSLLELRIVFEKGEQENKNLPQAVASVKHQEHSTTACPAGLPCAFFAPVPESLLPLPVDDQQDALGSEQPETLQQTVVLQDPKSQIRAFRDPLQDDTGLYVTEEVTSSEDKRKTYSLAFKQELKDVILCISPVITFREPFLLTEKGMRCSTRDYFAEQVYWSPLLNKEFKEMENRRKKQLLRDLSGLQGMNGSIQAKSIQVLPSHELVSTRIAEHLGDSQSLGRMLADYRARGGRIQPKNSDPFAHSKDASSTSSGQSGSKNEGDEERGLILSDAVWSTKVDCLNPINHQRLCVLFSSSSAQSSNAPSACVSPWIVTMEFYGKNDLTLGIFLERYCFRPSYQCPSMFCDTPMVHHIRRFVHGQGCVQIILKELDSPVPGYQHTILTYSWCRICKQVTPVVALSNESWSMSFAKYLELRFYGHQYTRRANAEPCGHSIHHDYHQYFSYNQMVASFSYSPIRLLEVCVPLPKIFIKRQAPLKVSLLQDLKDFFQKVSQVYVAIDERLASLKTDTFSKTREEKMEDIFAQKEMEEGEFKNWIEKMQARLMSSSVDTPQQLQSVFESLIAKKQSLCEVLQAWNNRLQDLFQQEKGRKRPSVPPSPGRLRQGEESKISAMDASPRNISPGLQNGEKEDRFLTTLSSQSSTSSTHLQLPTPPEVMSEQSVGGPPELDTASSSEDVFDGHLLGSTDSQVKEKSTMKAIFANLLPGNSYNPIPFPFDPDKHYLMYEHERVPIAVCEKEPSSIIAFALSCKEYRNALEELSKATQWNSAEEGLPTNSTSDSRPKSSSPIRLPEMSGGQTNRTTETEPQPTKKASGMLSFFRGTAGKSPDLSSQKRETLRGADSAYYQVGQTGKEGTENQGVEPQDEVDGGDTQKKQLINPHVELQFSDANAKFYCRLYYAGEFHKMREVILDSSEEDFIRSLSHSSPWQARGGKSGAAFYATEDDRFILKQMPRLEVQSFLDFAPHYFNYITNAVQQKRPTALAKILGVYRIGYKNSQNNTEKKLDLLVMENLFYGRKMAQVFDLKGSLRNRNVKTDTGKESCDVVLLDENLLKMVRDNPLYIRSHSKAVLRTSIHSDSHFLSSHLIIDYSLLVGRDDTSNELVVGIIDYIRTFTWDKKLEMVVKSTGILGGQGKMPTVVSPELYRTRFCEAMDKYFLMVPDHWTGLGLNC

Test [2] concerns the target T1, PIKFYVE. Put plainly: PIKFYVE inhibition assay. The format is biochemical.

One may read the Kd as the equilibrium constant for the complex coming apart. Broadly, the IC50 is the point on the concentration scale where inhibition reaches its midpoint. Lower therefore signals inhibition by little substance.

Turning to `CCOC(=O)c1[nH]c2ccc(OC)cc2c1/C=C/C(=O)c1ccncc1` [2l, (E)-Ethyl 5-Methoxy-3-(3-oxo-3-(pyridin-4-yl)prop-1-en-1-yl)-[1H]-indole-2-carboxylate], the Kd in test [1] was above 500 nM. In test [2], this compound came in with an IC50 of 446 nM.
